This note sets out measurements from ChEMBL document CHEMBL5154815, “A Series of Substituted Bis-Aminotriazines Are Activators of the Natriuretic Peptide Receptor C” (J Med Chem, 2022).

In data set [1] the target is T1, Atrial natriuretic peptide receptor 3 (Homo sapiens) (UniProt P17342).
T1 sequence (whole entry): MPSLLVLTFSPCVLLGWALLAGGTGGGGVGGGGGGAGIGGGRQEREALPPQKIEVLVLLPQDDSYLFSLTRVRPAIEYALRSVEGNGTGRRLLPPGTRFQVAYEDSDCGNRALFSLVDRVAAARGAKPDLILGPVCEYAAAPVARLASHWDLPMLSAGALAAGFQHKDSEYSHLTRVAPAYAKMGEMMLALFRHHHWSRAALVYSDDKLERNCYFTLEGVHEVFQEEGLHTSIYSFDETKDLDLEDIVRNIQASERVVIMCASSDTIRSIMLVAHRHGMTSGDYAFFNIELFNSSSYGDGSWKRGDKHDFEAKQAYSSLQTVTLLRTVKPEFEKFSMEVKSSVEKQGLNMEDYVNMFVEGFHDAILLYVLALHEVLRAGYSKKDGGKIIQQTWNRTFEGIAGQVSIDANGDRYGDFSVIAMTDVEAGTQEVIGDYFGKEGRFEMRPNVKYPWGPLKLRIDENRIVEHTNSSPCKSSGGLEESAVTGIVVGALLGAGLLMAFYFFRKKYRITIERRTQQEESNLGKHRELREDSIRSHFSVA
The data set can be described thus: Binding affinity to CM5 sensor chip immobilized human NPR-C (27 to 541 residues) assessed as maximum response by surface plasmon resonance analysis relative to control. In a few lines: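 SPR on CM5-immobilized NPR-C (27–541) in PBS-P with 1% DMSO, double-referenced. Observed Rmax was expressed as a percentage of theoretical Rmax. Theoretical Rmax was calculated from immobilized protein response, analyte and ligand molecular weights, and binding stoichiometry.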

Data set [2] deals with T2, Atrial natriuretic peptide receptor 3 (Rattus norvegicus, UniProt P41740).
T2 sequence (P41740 whole entry): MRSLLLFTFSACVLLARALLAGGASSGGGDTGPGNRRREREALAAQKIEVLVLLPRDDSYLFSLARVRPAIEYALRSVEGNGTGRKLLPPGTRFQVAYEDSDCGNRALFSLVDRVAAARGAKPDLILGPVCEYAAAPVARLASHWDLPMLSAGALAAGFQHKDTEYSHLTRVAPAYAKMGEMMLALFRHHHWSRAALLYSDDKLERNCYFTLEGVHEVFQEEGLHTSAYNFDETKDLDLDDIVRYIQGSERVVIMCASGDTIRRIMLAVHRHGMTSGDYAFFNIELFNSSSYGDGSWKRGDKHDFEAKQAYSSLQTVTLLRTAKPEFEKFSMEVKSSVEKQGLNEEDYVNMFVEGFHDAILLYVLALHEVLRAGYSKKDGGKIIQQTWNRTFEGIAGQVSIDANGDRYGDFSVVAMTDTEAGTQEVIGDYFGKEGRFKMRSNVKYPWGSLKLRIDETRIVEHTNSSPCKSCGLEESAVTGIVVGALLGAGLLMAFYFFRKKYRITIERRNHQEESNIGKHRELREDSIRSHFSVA
As to the kind of experiment: Agonist activity at NPRC in rat aorta assessed as vasorelaxation by Organ bath assay. In kind it is tissue-based.

In data set [3] the target is T3, Atrial natriuretic peptide receptor 3 (Homo sapiens, UniProt P17342).
T3 sequence (P17342 whole entry): T1 sequence (whole entry)
The data set can be described thus: Binding affinity to CM5 sensor chip immobilized human NPR-C (27 to 541 residues) assessed as dissociation constant by surface plasmon resonance analysis. Background: In SPR one partner is held on a chip, and binding of the other changes the refractive index at the surface.

Data set [4] addresses T3, Atrial natriuretic peptide receptor 3. As to the kind of experiment: Displacement of Flu-P19 probe from human NPR-C (27 to 541 residues) by fluorescence polarization analysis. The method in brief: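 Competition fluorescence polarization used NPR-C extracellular domain protein (20 nM final) and Flu-P19 probe (150 pM final) in PBS-P with 1% DMSO. Ligand ranged 600–0.274 μM, and samples were assembled on ice. Read-out was at ex 485/em 520 nm, normalized to buffer+probe and protein+probe controls and blanked with buffer alone. EC50 came from curve fitting.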
On the technique in general: Polarisation of emitted light reports the rotation of a fluorescent probe.

For data set [5], the target named is T1, Atrial natriuretic peptide receptor 3 (Homo sapiens). As to the kind of experiment: Agonist activity at NPRC in human HeLa cells assessed as decrease in forskolin-induced cAMP level at 100 nM. As to conditions: filed as agonist. In kind it is cell-based. In general terms: Cyclic AMP is a second messenger, typically raised through Gs and lowered through Gi signalling.

Data set [6] has the same target. The data set can be described thus: Agonist activity at NPRC in human Hela cells assessed as decrease in forskolin-induced cAMP level at 100 uM relative to control. In kind it is cell-based. Further details: scale not given: the % may be the effect or the level left.
The nature of data set [7]: Protein binding in human plasma by equilibrium dialysis assay.
The target in data set [8] is T4, Atrial natriuretic peptide receptor 3 (Mus musculus, UniProt P70180).
T4 sequence (P70180 whole entry): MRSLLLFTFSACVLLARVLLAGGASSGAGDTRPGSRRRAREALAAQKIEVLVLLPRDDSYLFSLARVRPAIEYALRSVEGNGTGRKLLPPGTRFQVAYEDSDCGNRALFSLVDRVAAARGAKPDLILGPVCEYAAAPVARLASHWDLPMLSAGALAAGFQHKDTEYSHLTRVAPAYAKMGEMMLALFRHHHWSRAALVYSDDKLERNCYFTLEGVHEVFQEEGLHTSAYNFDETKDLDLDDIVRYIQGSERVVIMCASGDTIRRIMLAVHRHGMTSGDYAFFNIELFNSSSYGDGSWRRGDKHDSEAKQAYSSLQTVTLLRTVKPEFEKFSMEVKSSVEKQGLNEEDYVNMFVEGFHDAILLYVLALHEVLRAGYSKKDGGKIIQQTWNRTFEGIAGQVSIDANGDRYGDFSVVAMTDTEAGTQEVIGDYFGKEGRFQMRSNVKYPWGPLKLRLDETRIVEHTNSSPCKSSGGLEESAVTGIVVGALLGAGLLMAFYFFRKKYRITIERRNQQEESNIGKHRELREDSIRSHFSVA
The data set can be described thus: Agonist activity at NPRC in wild type mouse mesenteric arteries assessed as vasorelaxation by Organ bath assay. In kind it is tissue-based, Artery.

Another data set addresses Cytochrome P450 2C19 (Homo sapiens, UniProt P33261). As to the kind of experiment: Inhibition of CYP2C19 in human liver microsomes using S-mephenytoin as substrate preincubated for 10 mins followed by NADPH addition and measured after 20 mins by LC/MS/MS analysis.
Data set [9] in a line: Stability of compound in pooled human plasma assessed as half life measured upto 120 mins by LC/MS/MS analysis. Particulars: 2 h.
For data set [10] the following is noted: rat, hepatocytes, 20 min, 1 µM.
A further data set concerns the target Cytochrome P450 2C9 (Homo sapiens, UniProt P11712). The data set can be described thus: Inhibition of CYP2C9 in human liver microsomes using diclofenac as substrate preincubated for 10 mins followed by NADPH addition and measured after 10 mins by LC/MS/MS analysis.
Data set [11] addresses T2, Atrial natriuretic peptide receptor 3. As to the kind of experiment: Agonist activity at NPRC in rat small mesenteric arteries assessed as vasorelaxation preincubated with M372049 for 15 mins followed by compound treatment by Organ bath assay. In kind it is tissue-based, Artery.
The nature of data set [12]: Stability in Sprague-Dawley rat hepatocytes assessed as clearance per […] at 1 uM after 20 mins by LC-MS/MS analysis. In kind it is ADME, cell-based, Hepatocyte.
Data set [13] can be described thus: Solubility of compound in PBS at 10 mM after 3 hrs by UV analysis. As to conditions: buffer, 10000 µM.
In data set [14] the target is T2, Atrial natriuretic peptide receptor 3. The data set can be described thus: Agonist activity at NPRC in rat small mesenteric arteries assessed as vasorelaxation by Organ bath assay. In kind it is tissue-based, Artery.
The target of data set [15] is T4, Atrial natriuretic peptide receptor 3. As to the kind of experiment: Agonist activity at NPRC in knock out mouse mesenteric arteries assessed as vasorelaxation by Organ bath assay. In kind it is tissue-based, Artery.

Calls of active or inactive are those of the source. The rule behind the calls is not given here. Where a SMILES comes first, the peptide text is derived from it.

Sequence of Cytochrome P450 2C9 (P11712 whole entry): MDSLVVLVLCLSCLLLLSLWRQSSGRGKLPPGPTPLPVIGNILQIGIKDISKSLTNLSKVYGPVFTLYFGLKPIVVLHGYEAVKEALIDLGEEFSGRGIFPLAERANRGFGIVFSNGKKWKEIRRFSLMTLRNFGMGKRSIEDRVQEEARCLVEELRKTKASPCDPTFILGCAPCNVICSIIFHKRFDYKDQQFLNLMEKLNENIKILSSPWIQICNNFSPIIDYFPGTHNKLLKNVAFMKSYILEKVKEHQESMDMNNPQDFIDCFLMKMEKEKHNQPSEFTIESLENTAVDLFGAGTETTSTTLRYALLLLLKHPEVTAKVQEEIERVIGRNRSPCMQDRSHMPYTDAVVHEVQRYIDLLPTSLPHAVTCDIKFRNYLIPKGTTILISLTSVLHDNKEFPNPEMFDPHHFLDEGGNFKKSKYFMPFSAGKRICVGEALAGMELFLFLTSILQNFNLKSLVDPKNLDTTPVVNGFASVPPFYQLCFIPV
Sequence of Cytochrome P450 2C19 (P33261 whole entry): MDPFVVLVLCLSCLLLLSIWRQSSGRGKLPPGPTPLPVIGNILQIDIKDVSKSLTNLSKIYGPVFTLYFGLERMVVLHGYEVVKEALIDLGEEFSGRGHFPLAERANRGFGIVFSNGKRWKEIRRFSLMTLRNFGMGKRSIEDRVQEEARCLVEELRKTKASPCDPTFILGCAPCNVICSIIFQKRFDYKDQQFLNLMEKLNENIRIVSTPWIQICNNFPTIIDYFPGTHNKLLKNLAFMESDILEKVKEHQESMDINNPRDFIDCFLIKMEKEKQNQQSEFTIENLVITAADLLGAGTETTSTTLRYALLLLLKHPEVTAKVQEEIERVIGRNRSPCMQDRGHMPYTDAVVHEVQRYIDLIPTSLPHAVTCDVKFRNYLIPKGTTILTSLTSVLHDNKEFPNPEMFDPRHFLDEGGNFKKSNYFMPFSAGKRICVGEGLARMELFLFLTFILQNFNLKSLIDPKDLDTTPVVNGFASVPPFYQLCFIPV

As to `CC(=O)Nc1ccc(Nc2ncnc(NC(C)(C)C(=O)OC(C)(C)C)n2)cc1`, the Rmax in [1] is less than 20%.

Broadly, the EC50 is the concentration at which the effect is half-maximal. The Kd is a measure of binding affinity in units of concentration. For the compound `CC(=O)Nc1ccc(Nc2ncnc(N[C@@H](Cc3ccc(F)cc3)C(=O)OC(C)(C)C)n2)cc1`, the EC50 in [2] amounted to 4.43 µM. In addition, the Kd in data set [3] worked out at 23.7 µM.

`CCCCS(=O)(=O)Nc1ccc(Nc2ncnc(N[C@@H](CC(C)C)C(=O)OC(C)(C)C)n2)cc1`: the dissociation constant (Kd) in data set [3] was 45.1 µM.

As for `CC(=O)Nc1ccc(Nc2ncnc(N[C@@H](CC(C)C)C(=O)OC3CCCC3)n2)cc1`, in [3], the equilibrium dissociation constant (Kd) came to 25 µM.

As to `CC(=O)Nc1ccc(Nc2ncnc(N[C@H](C(=O)OC(C)(C)C)C3CCCCC3)n2)cc1`, the values for the half-maximal effective concentration (EC50) in data set [2] and in data set [4] were 6.24 µM and 327 µM, respectively. Also, in [3], the equilibrium dissociation constant (Kd) was found to be 28 µM.

For the compound `CC(=O)Nc1ccc(Nc2ncnc(N[C@H](COC(C)(C)C)CC(C)C)n2)cc1`, the Kd in [3] stood at 42.2 µM.

As for `CC[C@H](C)[C@H](NC(=O)[C@H](CCCNC(=N)N)NC(=O)[C@H](CC(=O)O)NC(=O)[C@H](CCSC)NC(=O)[C@H](CCCNC(=N)N)NC(=O)CNC(=O)CNC(=O)[C@H](Cc1ccccc1)NC(=O)[C@H](CS)NC(=O)[C@H](CO)NC(=O)[C@H](CO)NC(=O)[C@@H](N)CCCNC(=N)N)C(=O)NCC(=O)N[C@@H](C)C(=O)N[C@@H](CS)C(=O)N[C@@H](CC(N)=O)C(=O)O` (H-RSSCFGGRMDRIGACN-OH), the outcome in data set [5] was Active.

`CC(=O)Nc1ccc(Nc2ncnc(N[C@@H](Cc3ccc(O)cc3)C(=O)OC(C)(C)C)n2)cc1`: the Rmax in data set [1] was less than 20%.

With `CC(=O)Nc1ccc(Nc2ncnc(N[C@@H](Cc3ccccc3)C(=O)OC(C)(C)C)n2)cc1`, the Activity in data set [6] came out at 9.16%. Also, the Kd in data set [3] was 31.3 µM. This compound also displayed a half-maximal effective concentration (EC50) in [4] of 32 µM.

As for `CC(=O)Nc1ccc(Nc2ncnc(N[C@H](CC(C)C)C(=O)OC(C)(C)C)n2)cc1`, the Rmax in [1] was less than 20%.

`CC(=O)Nc1ccc(Nc2ncnc(N[C@@H](Cc3ccccc3)C(=O)O)n2)cc1` returned a half-maximal effective concentration (EC50) in data set [4] of 60 µM.

Take `CC(C)C[C@H](Nc1nc(Cl)nc(Nc2ccc(NS(=O)(=O)c3ccccc3)cc2)n1)C(=O)OC(C)(C)C`: the Kd in [3] turned out to be 99 µM.

As usually defined, the IC50 is the point on the concentration scale where inhibition reaches its midpoint. The term solubility denotes how much of the substance goes into solution per volume. With `COC(=O)[C@H](CC(C)C)Nc1nc(Cl)nc(N[C@H]2CC[C@H](Nc3nc(Cl)nc(N[C@@H](CC(C)C)C(=O)OC)n3)CC2)n1`, the Activity in [6] turned out to be 31.4%. The compound also registered a PPB in data set [7] of 99.5%. Also, the EC50 in data set [2] is 1.43 µM; in data set [8] it was 1.16 µM; in data set [11], 0.47 µM; in [14], 0.97 µM; in data set [15], 2.64 µM. In addition, the figures for the half-maximal inhibitory concentration (IC50) against Cytochrome P450 2C19 and at Cytochrome P450 2C9 were 37.8 µM and 4.96 µM, respectively. Besides, the t1/2 is greater than 1 h in data set [9] and greater than 3.613 h in [10]. Further, the Kd in [3] is 95.7 µM. Moreover, in data set [12], the CLH was less than 0.64 µL/min. In data set [13], the solubility is greater than 122.52 mg/mL.

For the compound `CC(=O)Nc1ccc(Nc2ncnc(N[C@@H](CC(C)C)C(=O)OC(C)C)n2)cc1`, the dissociation constant Kd in data set [3] turned out to be 84.4 µM.

For `CC(=O)Nc1ccc(Nc2nc(Cl)nc(N[C@@H](CC(C)C)C(=O)OC(C)(C)C)n2)cc1`, the equilibrium dissociation constant (Kd) in data set [3] came to 36.9 µM.

`CC(=O)Nc1ccc(Nc2ncnc(N[C@@H](CC(C)C)C(=O)OC(C)(C)C)n2)cc1`: in [6], the Activity is 20.6%. Further, the Kd in data set [3] was 30.8 µM.

Consider `CCCCS(=O)(=O)Nc1ccc(Nc2nc(Cl)nc(N[C@@H](CC(C)C)C(=O)OC(C)(C)C)n2)cc1`, for which the Kd in data set [3] amounted to 25.7 µM.

Consider `CC(=O)Nc1ccc(Nc2ncnc(N[C@@H](C)C(=O)OC(C)(C)C)n2)cc1`, for which the EC50 came to 78.1 µM in data set [2] and 3.45 µM in [14]. Moreover, in [1], the Rmax was less than 20%.

Turning to `CC(=O)Nc1ccc(Nc2ncnc(N[C@H](C(=O)OC(C)(C)C)C(C)C)n2)cc1`, the equilibrium dissociation constant (Kd) in data set [3] amounted to 79 µM.

As to `CC(=O)Nc1ccc(Nc2ncnc(N[C@@H](CCc3ccccc3)C(=O)OC(C)(C)C)n2)cc1`, the EC50 in [2] is 3.76 µM. The Kd in [3] was 23.8 µM.

In the case of `CC(=O)Nc1ccc(Nc2ncnc(NCC(=O)OC(C)(C)C)n2)cc1`, the dissociation constant Kd in data set [3] came to 832 µM.

As for `CC(=O)Nc1ccc(Nc2ncnc(N[C@H](C(=O)OC(C)(C)C)C(C)(C)C)n2)cc1`, the dissociation constant Kd in data set [3] turned out to be 201 µM.
